Assay [1] can be described thus: inhibitors of TNFa-induced NFkB p65 translocation, primary screen, imaging, HUVEC, MLSMR starter and 10KST1 sets (AID 438;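 active = inhibition above 20% together with a positive visual image hit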;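 note: compound added about 3h40 before a 20 min TNFalpha stimulation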;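 for inhibition: signal is the nuclear over cytoplasmic p65 intensity ratio per well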). The note with it: HUVEC TNFa-induced p65 nuclear translocation; cell count: measured here: nuclei count (cytotoxicity indicator), at 2.08 µM; inhibition: at 2 µM, stronger effect = higher value, 0% TNFa-plus-vehicle, 100% no-TNFa wells.
Assay [2] is described as follows: inhibitors of E-selectin induction by TNFa, primary screen, imaging, HUVEC, immunofluorescence, MLSMR starter and 10KST1 sets (AID 487;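 active = visually confirmed hit in the image check and inhibition above 20%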;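 for inhibition: signal is fraction of cell area covered by stained E-selectin grains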;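 for nuclei count: 100% = median nuclei count of all wells on the same plate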). The note with it: HUVEC TNFalpha-induced E-selectin immunofluorescence imaging, at 2 µM; inhibition: stronger effect = higher value; nuclei count: measured here: cell number, toxicity.
A short description of assay [3]: DUSP6 inhibitors restoring Erk phosphorylation by chemical complementation, primary imaging in DUSP6-transfected HeLa (AID 609).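 For inhibition: phospho-Erk level distribution per well compared with pooled transfected vehicle control wells.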 The conditions noted are these: HeLa MKP-3 transfected, phospho-Erk imaging KS statistic, at 10 µM, cells stimulated with TPA for 15 min.
For assay [4], the target named is Dual specificity protein phosphatase 6 (Homo sapiens) (UniProt Q16828). The description is as above. The conditions noted are these: HeLa MKP-3 transfected, phospho-Erk imaging KS statistic; at 10 µM; stronger effect = higher value; cells stimulated with TPA for 15 min.
Assay [5] has as its target Voltage-gated potassium channel subunit beta-2 (Rattus norvegicus) (UniProt P62483). Nature of the assay: KvBeta enzyme negative modulators, primary screen, biochemical, NADPH fluorescence (AID 622;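 active = fluorescence slope higher than the sample average by over 3 SD, cut at about -0.22 in these data, passing the limit was not always enough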;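 note: slope of raw intensity against log time taken from 70 to 1610 s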). The note with it: recombinant KvBeta, 4-cyanobenzaldehyde reduction, at 10 µM, stronger effect = higher value.
The target is the same in assay [6]. Nature of the assay: KvBeta positive modulators, primary screen, biochemical, NADPH fluorescence (AID 623;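 active = NADPH fluorescence slope more negative than the mean of all samples by about 3 SD, 99.7% confidence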;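 note: fluorescence intensity change per second fitted from 20 to 320 s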). The conditions noted are these: Recombinant KvBeta, NADPH fluorescence decrease slope, 10 min; at 10 µM; stronger effect = lower value.
The target in assay [7] is Alpha-2C adrenergic receptor (Homo sapiens) (UniProt P18825). The assay is described as follows: modulators of alpha2C/GIRK thallium flux, primary screen, cell-based, HEK293 alpha2C/GIRK1/2 (AID 624;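 active = fluorescence slope after compound addition differing from the mean of all screened samples at 99.7% confidence, in either direction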;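 note: slope of fluorescence ratio to pre-addition baseline per second over 15 to 24 s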). The conditions noted are these: thallium flux BTC fluorescence, at 10 µM, actives lie on both sides.
A short description of assay [8]: inhibitors of larval lipid processing in zebrafish, primary screen, whole organism, PED6 fluorescence, gall bladder and intestine (AID 686;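 active = a full or partial loss of lipid-probe fluorescence in the fish gall bladder, intestine or both, judged by eye; inactive = no fluorescence loss, or compound toxic to the fish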;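 note: larvae 5 to 7 days old with five fish per well; signal comes from phospholipase A2 cleavage of quenched PED6 carried via bile; overnight exposure to compound and PED6 before scoring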). The note with it: Zebrafish larvae PED6 lipid processing, fluorescence scoring; screened at 20 µM (by protocol). In outline: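 Test system – live zebrafish larvae aged 5-7 days, whole organism · Buffer or medium – E3 fish medium · Reagent – quenched phospholipase substrate PED6, 100 nM final, ingested by larvae · Doses – 20 µM single dose · Incubation – overnight compound and PED6 incubation · Technique – visual fluorescence microscopy scoring of gall bladder, gut · Read-out basis – visual per-well fluorescence inhibition score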

The nature of assay [9]: inhibitors of Chlamydomonas gravitaxis, primary screen, whole organism, Chlamydomonas reinhardtii, WT vs cilia-less mutant, absorbance, 96-well (AID 463189;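 active = inhibition at or above 50% relative to wild type and mutant plate controls; inactive = inhibition below 50%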;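 note: 0% = wild type cc124 cells in DMSO and 100% = ciliumless bld1 mutant cells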). The note with it: OD600 absorbance, 2 days, at 10 µM, stronger effect = higher value.
The mark [10] stands for this setting: measured here: cell density z-score.
Setting [11] is: measured here: nuclear c-Myc green intensity z-score.
Setting [12] is: measured here: nuclear pErk red intensity z-score, stronger effect = higher value.

Active and inactive are the calls of the source.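 Rule for the calls, unless noted: active = compounds giving at least 50% inhibition in the cell-based MKP-3 phosphatase rescue imaging test; inactive = the rest.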

Sequence of Alpha-2C adrenergic receptor (Homo sapiens) (P18825 whole entry, looked up): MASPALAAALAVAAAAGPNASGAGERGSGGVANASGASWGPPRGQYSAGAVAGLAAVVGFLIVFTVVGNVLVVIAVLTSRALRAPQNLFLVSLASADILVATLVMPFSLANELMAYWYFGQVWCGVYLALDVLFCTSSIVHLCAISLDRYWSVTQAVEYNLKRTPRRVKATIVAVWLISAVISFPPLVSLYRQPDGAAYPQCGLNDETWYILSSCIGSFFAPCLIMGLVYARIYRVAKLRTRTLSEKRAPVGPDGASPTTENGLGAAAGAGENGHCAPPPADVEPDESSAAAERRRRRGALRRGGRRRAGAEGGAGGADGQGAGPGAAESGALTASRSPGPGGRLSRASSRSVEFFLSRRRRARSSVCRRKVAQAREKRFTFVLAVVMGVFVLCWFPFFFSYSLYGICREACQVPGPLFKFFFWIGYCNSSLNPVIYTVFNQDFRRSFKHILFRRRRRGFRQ
Sequence of Voltage-gated potassium channel subunit beta-2 (Rattus norvegicus) (P62483 whole entry, looked up): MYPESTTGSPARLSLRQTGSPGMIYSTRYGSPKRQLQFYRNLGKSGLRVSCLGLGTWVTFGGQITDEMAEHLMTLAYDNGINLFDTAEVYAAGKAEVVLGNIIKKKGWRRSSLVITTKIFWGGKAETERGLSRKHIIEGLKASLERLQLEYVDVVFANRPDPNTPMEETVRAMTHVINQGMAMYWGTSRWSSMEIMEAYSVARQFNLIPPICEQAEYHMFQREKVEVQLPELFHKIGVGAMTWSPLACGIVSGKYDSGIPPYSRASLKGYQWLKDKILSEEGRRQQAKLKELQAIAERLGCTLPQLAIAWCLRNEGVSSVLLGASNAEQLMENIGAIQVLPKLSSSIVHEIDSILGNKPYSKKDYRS
Sequence of Dual specificity protein phosphatase 6 (Homo sapiens) (Q16828 whole entry, looked up): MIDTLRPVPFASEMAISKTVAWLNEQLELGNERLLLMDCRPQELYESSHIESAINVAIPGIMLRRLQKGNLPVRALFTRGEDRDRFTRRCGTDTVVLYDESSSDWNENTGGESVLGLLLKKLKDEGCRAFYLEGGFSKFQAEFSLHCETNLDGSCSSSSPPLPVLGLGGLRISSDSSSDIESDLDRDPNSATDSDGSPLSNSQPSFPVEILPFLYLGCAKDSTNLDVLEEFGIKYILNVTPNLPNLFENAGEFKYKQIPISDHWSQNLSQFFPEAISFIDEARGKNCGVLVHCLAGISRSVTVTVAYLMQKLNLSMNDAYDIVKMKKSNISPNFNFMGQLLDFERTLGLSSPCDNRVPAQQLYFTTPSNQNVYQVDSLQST

In the case of `CCCCN(CCCC)c1nc2ccccc2nc1C(C#N)C(=O)NCCCOC` (stereo unspecified), in assay [1], the cell count was 382. In addition, the inhibition in assay [1] was -6.8% (inactive); in [2] it was -187% (inactive); in assay [4], -5.89% (inactive); in assay [9], 5.14% (inactive). Besides, the nuclei count in [2] came to 156%. The z-score in assay [3] (setting [10]) was -0.742; in assay [3] (setting [11]), 0.7; in [3] (setting [12]), 0.633. Besides, in [5], the fluorescence slope is -0.0828 (active). Besides, the NADPH fluorescence slope in assay [6] was 9.1e-06 (inactive). Moreover, in [7], the slope was 0 (active). For the same molecule, the molecule was called inactive in assay [8].
Consider `Cc1cc(C)n(Cc2ccc(C(=O)NCCC3=CCCCC3)o2)n1`, for which the cell count in [1] stood at 333. Moreover, the inhibition in assay [1] is -8% (inactive); in assay [2], -28.7% (inactive); in assay [4], 8.76% (inactive); in [9] it was 16.8% (inactive). In addition, the nuclei count in assay [2] amounted to 119%. Besides, the z-score is 0.702 in assay [3] (setting [10]), 0.069 in assay [3] (setting [11]) and -0.61 in [3] (setting [12]). In assay [5], the fluorescence slope was -0.456 (inactive). Moreover, the NADPH fluorescence slope in assay [6] is -0.000101 (inactive). Moreover, the slope in [7] is 0.00523 (inactive). The call in [8] was inactive.
For the molecule `COc1cc(C2C3C(=O)N(c4ccc(F)cc4)C(=O)C3ON2c2ccccc2)ccc1O` (stereo unspecified), the cell count in [1] amounted to 470. Moreover, the inhibition in assay [1] is -13.5% (inactive); in assay [2] it was -60% (inactive); in assay [4], -13.3% (inactive); in assay [9], 16.5% (inactive). The nuclei count in assay [2] stood at 137%. The z-score in assay [3] (setting [10]) is -1.73; in assay [3] (setting [11]) it was -0.628; in [3] (setting [12]), 0.0709. Moreover, the fluorescence slope in assay [5] is -0.498 (inactive). Further, in assay [6], the NADPH fluorescence slope was -3.2e-05 (inactive). The slope in [7] is 0.00461 (inactive). Also, the result in assay [8] was inactive.
Regarding `COCCCNC(=O)c1c(N)n(/N=C/c2cccs2)c2nc3ccccc3nc12`, in assay [1], the cell count came out at 342. For the same molecule, the inhibition in assay [1] was -11.1% (inactive); in assay [2], 4.6% (inactive); in [4], 17.4% (inactive); in [9], 24.1% (inactive). The molecule further displayed a nuclei count in [2] of 125%. Moreover, the z-score in [3] (setting [10]) was 0.439; in assay [3] (setting [11]), -0.623; in [3] (setting [12]) it was -0.0865. Besides, in assay [5], the fluorescence slope is -0.266 (inactive). The NADPH fluorescence slope in assay [6] was -5.1e-05 (inactive). For the same molecule, the slope in assay [7] was 0.00731 (inactive). In addition, the molecule was called inactive in [8].
Turning to `Cc1cc(C)n(C(=O)CNC(=O)CCc2ccccc2)n1`, the cell count in [1] was 562. The inhibition in assay [1] is -0.6% (inactive); in assay [2], 62.6% (inactive); in assay [4] it was -1.75% (inactive); in assay [9], -9.43% (inactive). The molecule also returned a nuclei count in [2] of 151%. Further, the figures for the z-score in assay [3] (setting [10]), in assay [3] (setting [11]) and in assay [3] (setting [12]) were 1.03, -0.553 and -0.0899, respectively. Besides, the fluorescence slope in assay [5] was -0.411 (inactive). For the same molecule, the NADPH fluorescence slope in assay [6] was -2.5e-05 (inactive). Besides, the slope in assay [7] was 0.00565 (inactive). In assay [8], the molecule was classed as inactive.
Regarding `COc1cc(C)nc(Oc2ccc(OCCOc3ccc(C)cc3)nn2)n1`, the cell count in assay [1] was 440. Also, the inhibition in assay [1] was -2.4% (inactive); in [2] it was -191% (inactive); in assay [4], 2.46% (inactive); in assay [9] it was 3.2% (inactive). Besides, the nuclei count in assay [2] came out at 163%. The z-score was 0.149 in assay [3] (setting [10]), -0.102 in assay [3] (setting [11]) and 0.972 in [3] (setting [12]). For the same molecule, the fluorescence slope in assay [5] is -0.415 (inactive). Further, in assay [6], the NADPH fluorescence slope is -3.1e-05 (inactive). Also, the slope in assay [7] is 0.00505 (inactive). Also, the outcome in [8] was inactive.
Consider `Cc1c(N2C(=O)SC(CC(=O)O)C2=O)c(=O)n(-c2ccccc2)n1C` (stereo unspecified), for which, in assay [1], the cell count is 500. Further, the inhibition was 1.9% (inactive) in [1], -80.6% (inactive) in [2], -10.5% (inactive) in [4] and -1.65% (inactive) in assay [9]. This molecule also returned a nuclei count in assay [2] of 128%. Further, the values for the z-score in [3] (setting [10]), in [3] (setting [11]) and in assay [3] (setting [12]) were -1.16, -0.83 and -0.709, respectively. For the same molecule, the fluorescence slope in assay [5] was -0.518 (inactive). For the same molecule, the NADPH fluorescence slope in [6] was -3.7e-05 (inactive). Besides, in assay [7], the slope is 0.00585 (inactive). The outcome in assay [8] was inactive.

The values above are taken from PubChem BioAssay.
